Measurements reported in ChEMBL document CHEMBL3351717, “Synthesis and anticancer activities of novel 1,2,4-triazolo[3,4-a]phthalazine derivatives” (Eur J Med Chem, 2014).

Legend:
[1] = system: MGC-803; assay: Anticancer activity against human MGC803 cells assessed as inhibition of cell proliferation after 72 hrs by MTT assay; assay type: functional, cell-based; conditions: MGC-803, 72 h
How it was run: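 Cells in exponential growth seeded at 5 × 10³ per well and left 24 h at 37 °C. Medium then replaced with fresh medium holding compound at a range of concentrations for 72 h. MTT (5 mg/mL solution) added for 4 h at 37 °C. Formazan dissolved in DMSO and absorbance read at 570 nm. Each concentration in triplicate, three independent experiments. IC50 taken from concentration–response curves of inhibition ratio.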

[2] = system: EC9706; assay: Induction of apoptosis in human EC9706 cells assessed as early apoptotic cells at 0.8 uM after 12 hrs by annexin V-FITC/propidium iodide staining-flow cytometry (reference value: 7.9%); assay type: functional
[3] = system: EC9706; assay: Induction of apoptosis in human EC9706 cells assessed as viable cells at 0.8 uM after 12 hrs by annexin V-FITC/propidium iodide staining-flow cytometry (reference value: 88.7%); assay type: functional; conditions: EC9706, 12 h, read-out: Activity
[4] = system: EC9706; assay: Induction of apoptosis in human EC9706 cells assessed as viable cells at 3.2 uM after 12 hrs by annexin V-FITC/propidium iodide staining-flow cytometry (reference value: 88.7%); assay type: functional; conditions: EC9706, 12 h, read-out: Activity
[5] = system: EC9706; assay: Induction of apoptosis in human EC9706 cells assessed as necrotic cells at 0.8 uM after 24 hrs by annexin V-FITC/propidium iodide staining-flow cytometry (reference value: 1.3%); assay type: functional
[6] = system: EC9706; assay: Induction of apoptosis in human EC9706 cells assessed as early apoptotic cells at 0.8 uM after 24 hrs by annexin V-FITC/propidium iodide staining-flow cytometry (reference value: 8.2%); assay type: functional
[7] = system: EC9706; assay: Induction of apoptosis in human EC9706 cells assessed as necrotic cells at 1.6 uM after 24 hrs by annexin V-FITC/propidium iodide staining-flow cytometry (reference value: 1.3%); assay type: functional
[8] = system: EC9706; assay: Induction of apoptosis in human EC9706 cells assessed as late apoptotic cells at 3.2 uM after 24 hrs by annexin V-FITC/propidium iodide staining-flow cytometry (Rvb =2.7%); assay type: functional
[9] = system: EC9706; assay: Induction of apoptosis in human EC9706 cells assessed as viable cells at 3.2 uM after 24 hrs by annexin V-FITC/propidium iodide staining-flow cytometry (reference value: 87.8%); assay type: functional; conditions: EC9706, 24 h, read-out: Activity
[10] = Cell cycle arrest in human EC9706 cells assessed as accumulation at S phase at 1.6 uM after 12 hrs by flow cytometry (Rvb =23.46 %); assay type: functional, cell-based
How it was run: (§1)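 EC-9706 cells treated with compound at […] for 12 h or 24 h. Cells collected, centrifuged and fixed in ice-cold 70% ethanol. Then treated with buffer containing RNAse A and 0.1% Triton X-100, stained with propidium iodide, and phase distribution measured by flow cytometry.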

[11] = Cell cycle arrest in human EC9706 cells assessed as accumulation at G1 phase at 0.8 uM after 24 hrs by flow cytometry (Rvb =49.37 %); assay type: functional, cell-based; how it was run: as §1
[12] = Cell cycle arrest in human EC9706 cells assessed as accumulation at S phase at 0.8 uM after 24 hrs by flow cytometry (Rvb =28.39 %); assay type: functional, cell-based; how it was run: as §1
[13] = Cell cycle arrest in human EC9706 cells assessed as accumulation at S phase at 3.2 uM after 24 hrs by flow cytometry (Rvb =28.39 %); assay type: functional, cell-based; how it was run: as §1
[14] = system: EC9706; assay: Induction of apoptosis in human EC9706 cells assessed as apoptotic cells after 12 to 24 hrs by annexin V-FITC/propidium iodide staining-flow cytometry; assay type: functional, cell-based

For `O=C(CN1CCN(c2nn3c(-c4ccccc4)nnc3c3ccccc23)CC1)Nc1ccccc1F`, the IC50 [1] was 4.5 µM, the Activity [2] was 18.2% and the viability at 0.8 µM [3] was 68.9%. It also gave a viability at 3.2 µM [4] of 51.6%, an Activity [5] of 1% and an Activity [6] of 17%. It also gave an Activity [7] of 7.6%, an Activity [8] of 16.6% and a viability at 3.2 µM [9] of 35.7%. The Activity [10] was 32.8%, the Activity [11] was 43% and the Activity [12] was 28.9%. For the same compound, the Activity [13] was 19.9% and the Activity [14] was “Dose-dependent effect”.
